# IEC-6 tox: kills IEC-6 intestinal cells in KLF5 counter-screen; inhibition, % at 5 µM; AID 1825; 290,000 tested, 0.78% active; IEC-6 cytotoxicity, luminescence viability; in the data active = inhibition above about 22%;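 note: 0% = plate median of test compound wells and 100% = cytotoxic reference compound wells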
# Ba/F3 V617F tox: lowers viability of Ba/F3 cells expressing EpoR and JAK2V617F | AID 1446 | inhibition, % at 5.6 µM | 220,000 tested, 1.1% active | ATP luminescence;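 active = inhibition above the campaign mean plus 3 SD over all tested compounds, cut at about 24% in these data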;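 note: cytokine-independent growth of Ba/F3 cells driven by EpoR plus mutant JAK2; 0% = DMSO-treated cells and 100% = JAK inhibitor I control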
# APP transl inh: APP translation inhibition; AID 1285; 190,000 tested, 0.82% active; SH-SY5Y APP 5'UTR-luciferase reporter, luminescence; inhibition, % at 2 µM;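 active = inhibition above a set limit, derived from the sample mean plus 3 SD, cut at about 45% in these data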
# BaF3 parental: reduces parental Ba/F3 cell viability, JAK2V617F counter-screen. CellTiter-Glo ATP luminescence. inhibition, % at 5.6 µM. 220,000 tested, 1.1% active. AID 1486;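 active = inhibition above a per-campaign cutoff, the mean inhibition of all tested compounds plus 3 SD, cut at about 27% in these data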;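 note: 0% = DMSO wells and 100% = JAK Inhibitor I control wells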
# bCat nuc transl: modulators of beta-catenin nuclear translocation | AID 1665 | 190,000 tested, 0.3% active | HeLa beta-catenin nuclear translocation, immunofluorescence imaging | nuclear translocation activity, % at 5 µM;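 active = nuclear translocation activity above 50% at 5 µM, with a well cell count of 50 or more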;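 note: per-cell ratio of nuclear to cytoplasmic median beta-catenin stain intensity; plate controls were DMSO negative control for no effect and GSK-3 inhibitor IX positive control for full effect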
#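 test system = HeLa cells, endogenous beta-catenin | dosing = single 5 µM dose plus 0.02–20 µM confirmation series | times = compound treatment 24 h, 37°C, 5% CO2 | technique = beta-catenin immunofluorescence imaging with DAPI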
# MT stabilizer: microtubule stabilization, imaging screen; HeLa tubulin immunostaining HCS, 24 h; share of cells brighter than vehicle mean+2SD; % tubulin-high responders, % at 10 µM; 200,000 tested, 0.83% active; AID 2205;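 active = plate Z-score above 3 for both tubulin-high and condensed-nucleus cell shares, with cell loss under 80%, at 10 µM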;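 note: anti alpha tubulin signal scored within the nucleus-defined area of each cell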
# The depositor's hits bear a star; ? = inconclusive; · = not tested or not shown. Hits are enriched below; roughly 2.2% of the tested compounds scored in any of these assays.
SMILES,IEC-6 tox,Ba/F3 V617F tox,APP transl inh,BaF3 parental,bCat nuc transl,MT stabilizer
O=C(CSCc1ccc(Br)cc1)Nc1ccccc1C(=O)N1CCOCC1,7,·,·,·,·,·
N#CC1=C(N)OC2=C(CCc3ccccc32)C1c1ccccc1 (stereo not given),0,1,96*,3,18,6
COc1ccc(C2=CC(=O)C=CC2=O)cc1,-4,0,48*,-9,1,·
Cc1cc(C)c[n+](CC(=O)c2c(C)cc(C)c([N+](=O)[O-])c2C)c1,0,·,·,·,·,·
CN1/C(=C\C=C2/C(=O)Oc3ccccc3C2=O)C(C)(C)c2ccccc21,6,-1,-52,7,-8,1
Cc1onc(-c2ccccc2)c1C(=O)OCCOc1ccccc1F,1,·,·,·,·,·
CC(=O)N1c2ccccc2C(=O)C1N(C)c1ccc(C)cc1 (stereo not given),1,·,·,·,·,·
CCOc1ccc(-c2n[nH]c(C)c2-c2ccccc2OC)c(O)c1,5,2,-15,3,3,27*
Cc1ccc(C(=O)Nc2ccc(C(=O)N/N=C/c3c[nH]c4ccccc34)cc2)cc1,6,-2,0,3,-1,3
O=C(CSc1ccc2nnc(-c3ccccn3)n2n1)N1CCOCC1,-4,-4,59*,4,·,2
COc1cc(S(=O)(=O)N2CCN=C2c2ccccc2)ccc1F,2,-3,-9,5,·,44*
COc1ccc(NC(=O)C2CCN(S(=O)(=O)c3ccc(N4CCCC4=O)cc3)CC2)c(OC)c1,3,·,·,·,·,·
COc1ccc(OC)c(/C=N/NC(=O)c2[nH]nc3c2CCc2ccccc2-3)c1,-10,-2,6,6,0,1
Cc1cnc(C(=O)Nc2ccc(N3CCN(C(=O)OC(C)(C)C)CC3)cc2)cn1,-3,0,-3,7,68*,39*
CC(C)CCNC(=O)c1ccc(OC2CCN(S(=O)(=O)N(C)C)CC2)cc1,5,11,1,27*,0,3
COc1ccc2[nH]c(C)c(CCN(Cc3cccs3)C(=S)Nc3ccccc3)c2c1,2,34*,1,46*,-2,4
CCOc1cc(C2C(C#N)=C(N)OC(C)=C2C(C)=O)c(Br)c(Br)c1OC(C)C (stereo not given),4,0,66*,5,0,5
O=C(c1cccc(Cl)c1)c1nn(-c2ccccc2)c(=O)cc1C(F)(F)F,-6,0,6,1,0,5
Cc1ccc(S(=O)(=O)NCCCN2CCOCC2)cc1C,-4,-1,-3,2,1,2
C=CCn1c(C)cc(C(=O)CSc2nnc(NCc3ccccc3)s2)c1C,6,-3,-16,1,-4,40*
COc1ccc(CCNC(=O)CSc2nnc(-c3ccco3)c(-c3ccco3)n2)cc1OC,-22,·,·,·,·,·
COc1cc(/C=N/n2c(C)nc3ccccc3c2=O)cc(OC)c1O,-5,·,·,·,·,·
COC(=O)c1cccc(NC(=O)CSc2nnc(C3CC3)n2C)c1,-1,·,·,·,·,·
COc1cc(NC(=S)NC(=O)c2cc(C)cc(C)c2)ccc1NC(=O)c1cccs1,0,-4,·,5,-1,1
CC(C)n1nnnc1-c1cccc(Cl)c1,-2,-1,-5,3,-1,2
SMILES,IEC-6 tox,Ba/F3 V617F tox,APP transl inh,BaF3 parental,bCat nuc transl,MT stabilizer
COc1ccc2c(c1)c1ncnc(N3CCN(Cc4ccc5c(c4)OCO5)CC3)c1n2C,0,0,-13,2,-4,4
CCC(=O)Nc1cccc(C(=O)/C=C/c2cc(Br)ccc2OC)c1,1,4,75*,8,3,16
COc1ccc(C2C=C(c3ccc(C)c(C)c3)Nc3ncnn32)c(OC)c1OC (stereo not given),4,-2,·,4,·,23*
CC(=O)Nc1ccc(S(=O)(=O)N2c3ccccc3C(C)=CC2(C)C)cc1,88*,64*,89*,64*,81*,8.6*
Cc1cccc(/C=C/c2nc3ccccc3c(=O)[nH]2)c1,1,4,-92,4,2,26*
CCOc1ccc(NC(=O)CC)cc1,-2,-2,9,5,0,1
O=C(Cn1ccc(C(F)(F)F)n1)N=Nc1c(O)[nH]c2ccc(Br)cc12,-1,2,-17,5,1,8
O=C(CSc1ncnc2nc[nH]c12)c1ccc([N+](=O)[O-])cc1,15,36*,·,23,-2,·
COC(=O)c1ccccc1NC(=O)c1nc(S(=O)(=O)Cc2ccccc2)ncc1Cl,9,·,·,·,·,·
O=C(N/N=C/c1c(O)ccc2ccccc12)c1[nH]ncc1Br,10,31*,72*,35*,-2,4
OCCNc1ncnc2c1cnn2Cc1ccccc1,-2,·,·,·,·,·
O=C(/C=C\c1ccco1)Nc1cc([N+](=O)[O-])ccc1F,-3,73*,94*,43*,56*,4
CCC(CNc1cc(OC)cc2cccnc12)NC1CCCCC1 (stereo not given),2,43*,·,27*,1,·
O=C(N=C1SC2CS(=O)(=O)CC2N1Cc1ccc(Cl)cc1)C1CC1 (stereo not given),0,·,·,·,·,·
O=C(CCNC(=O)C1CCN(S(=O)(=O)c2ccc(F)cc2)CC1)NCc1ccccc1,-2,·,·,·,·,·
COc1ccc(C(=O)/C=C/C(=O)N(CC(=O)NC2CCCCC2)CC2CCCO2)c(O)c1 (stereo not given),11,3,71*,4,-1,3
O=[N+]([O-])c1ccc(Nc2c3ccccc3nc3ccccc23)cc1,7,-2,18,3,1,2
COc1ccc(NC(=O)CCNS(=O)(=O)c2cccc3nsnc23)cc1OC,-3,-2,4,5,-1,4
Nc1[nH]n2c(=O)c3c(nc2c1N=Nc1ccc(Cl)cc1)CCCC3,2,-4,4,-2,4,21*
C=CCNC(=S)N/N=C(\C)c1ccccn1,91*,98*,93*,91*,·,3
Cc1ccc(OC(C)C(=O)N=Nc2c(O)[nH]c3ccc([N+](=O)[O-])cc23)cc1 (stereo not given),5,-1,8,2,-1,16*
Fc1ccccc1/C=N/NC(=S)Nc1ccc(Cl)cc1Cl,3,4,94*,10,?,17*
O=C(CSc1nc(-c2ccco2)cc(C(F)(F)F)n1)Nc1ccc(C(=O)N2CCOCC2)cc1,1,-2,-6,0,-5,3
CC(C)(Oc1ccc(Cl)cc1)C(=O)OCC(=O)NCCc1ccccc1,-6,·,·,·,·,·
O=C(Nc1cccc(NC(=O)c2ccc(-c3ccc(Br)cc3)o2)c1)c1ccccc1,2,-1,25,2,-4,18*
CC(C)n1cc(/C=N/Nc2ccc(Cl)c(C(=O)O)c2)c2ccccc21,-1,·,·,·,·,·
